CHO parental Ca: counter-screen: ATP calcium response change in parental CHO cells; hit rate 0.63% among 330,000; inhibition, % at 5.6 µM; parental CHO-K1, ATP-induced calcium, Fluo-8 fluorescence; AID 463079;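 active = inhibition above that plate's mean sample inhibition plus 3 SD, cut at about 26% in these data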;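 also: 0% = ATP-challenged DMSO wells and 100% = DMSO wells without ATP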
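Measured by: calcium-sensitive Fluo-8 fluorescence / Test system: CHO parental line / Controls: ATP-challenged DMSO wells low, unchallenged DMSO wells high / Measure: % inhibition / Compound: single nominal dose of 5.6 µM per compound / Replicates: single well per compound, no replicates / Reagent: ATP as calcium-mobilizing challenge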
OX1R antag-1: antagonists of human orexin 1 receptor; inhibition, % at 5 µM; hit rate 0.43% among 330,000; CHO/OX1R cells, Fluo-8 calcium fluorescence, orexin A; O43613;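 active = inhibition above its plate's threshold, mean inhibition of all tested compounds on the plate plus 3 SD, cut at about 37% in these data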;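 also: 0% = orexin A challenge wells and 100% = SB-334867-A antagonist wells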
Target sequence (O43613 whole entry, looked up): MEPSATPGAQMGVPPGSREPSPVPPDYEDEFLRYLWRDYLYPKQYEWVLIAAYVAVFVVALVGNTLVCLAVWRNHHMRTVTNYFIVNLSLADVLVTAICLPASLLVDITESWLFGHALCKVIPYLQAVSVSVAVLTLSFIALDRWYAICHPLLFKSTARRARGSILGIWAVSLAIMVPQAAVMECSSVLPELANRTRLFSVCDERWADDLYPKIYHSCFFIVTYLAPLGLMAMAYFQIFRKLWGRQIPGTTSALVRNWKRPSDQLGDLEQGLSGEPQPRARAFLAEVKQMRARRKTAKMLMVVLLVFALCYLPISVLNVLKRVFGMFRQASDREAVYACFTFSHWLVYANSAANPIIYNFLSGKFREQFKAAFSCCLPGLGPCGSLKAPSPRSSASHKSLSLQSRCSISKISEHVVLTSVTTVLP
MPTP inh: blocks calcium-induced mitochondrial swelling; isolated mouse mitochondria, Ca2+ swelling absorbance, 30 min; inhibition, % at 10 µM; hit rate 1.4% among 360,000;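 active = inhibition of 50% or more, scaled per plate between neutral and stimulator controls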;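 also: 0% = DMSO wells given calcium and 100% = 1 mM EGTA wells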
GPR7 antag: human neuropeptides B/W receptor 1 antagonism; hit rate 1.1% among 290,000; GPR7-expressing cells, fluorescence antagonist assay; inhibition, % at 4.4 µM; AID 1861; in the data active = inhibition above about 16%, passing the limit was not always enough;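 also: cells stimulated with the agonist NPW; 0% = agonist with vehicle and 100% = vehicle without agonist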
OX1R antag-2: blocks the human orexin 1 receptor. hit rate 1.8% among 330,000. OX1R-expressing cells, FRET antagonist read-out. inhibition, % at 6.6 µM; in the data active = inhibition mostly above about 38%, no sharp cut-off; inactive = mostly below about 40%;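 also: 0% = agonist challenge alone and 100% = reference antagonist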
An asterisk follows results filed as active; . = no result shown. Compounds with a hit are over-represented: about 3.8% of the library has one in this group of screens.

SMILES	CHO parental Ca	OX1R antag-1	MPTP inh	GPR7 antag	OX1R antag-2
O=C(NCc1cccnc1)C(=O)N/N=C/c1ccc([N+](=O)[O-])cc1	-4	-29	0	-7	59*
CC(C)C[C@@H]1COc2cc(N3CC[C@H](O)C3)ccc2S(=O)(=O)N1	.	.	0	.	.
O=C(Nc1ccc(Cl)c(Cl)c1)OCCNC(=O)c1cccc(Cl)c1	40*	28	28	5	67
CCOc1ccccc1C(=O)Nc1cccc2cccnc12	-18	10	4	-7	44*
Cc1ccc(NC(=O)CC(C)c2ccccc2)cc1S(=O)(=O)N1CCOCC1 (stereo not given)	-12	4	0	.	37*
CCN1C(=O)[C@H]2[C@@H](c3ccc(C)cc3)N3C(=O)N(c4cccc(F)c4)C(=O)[C@@]3(Cc3ccc(Cl)cc3)[C@H]2C1=O	-9	-6	4	.	56*
CS(=O)(=O)N(CC(=O)N1CCCC1)c1ccc(Cl)cc1	-10	-11	0	8	-8
O=C(CCC(=O)c1cccs1)OCC(=O)c1ccccc1F	.	.	-1	.	.
CCc1nc2ccc(C(=O)NCCC(C)C)cn2c1N(CC)CCOC	.	.	0	.	.
O=C(O)c1cc([N+](=O)[O-])cc2c1nnn2O	-9	-14	2	-5	30
CCOc1ccc(CCNC(=O)CS(=O)Cc2nc(-c3ccccc3Cl)oc2C)cc1OCC (stereo not given)	-25	18	-3	-12	72*
Cc1cc(C(=O)NNC(=O)CCCOc2ccccc2)c(C)o1	-5	-15	-1	.	13
S=C(NNc1cccc(Cl)c1)NC1CCCCC1	18	-18	3	10	10
COc1ccccc1NC(=O)c1cnc(Nc2ccccc2OC)c2ccccc12	-33	-11	2	-20	74*
COc1ccc(OC)c(C(c2nnnn2C2CCCC2)N2CCN(c3ccccc3F)CC2)c1 (stereo not given)	-19	-28	-1	28*	11
O=C(Nc1ccc(Br)cc1)c1cccc(S(=O)(=O)Nc2ccccn2)c1	-10	-22	0	-13	1
O=C(Nc1cccc2c1CCCC2)c1ccccc1Cl	-8	-24	-1	-24	4
CC(=O)N1/C(=C/c2ccc(N(C)C)cc2)C(=O)c2ccccc21	.	.	17	28*	.
O=C(Nc1cnn(Cc2ccc(F)cc2)c1)c1cnccn1	-15	-21	-2	17*	0
O=C(NC(NC(=S)Nc1cccc(C(=O)O)c1)C(Cl)(Cl)Cl)OCc1ccccc1 (stereo not given)	-11	1	0	-4	34
O=C(CNC(=O)c1ccccc1)N=Nc1c(O)[nH]c2ccc(Br)cc12	-3	-18	0	0	21
O=C(Nc1ccccc1)c1ccc[n+](Cc2ccc([N+](=O)[O-])cc2)c1	-8	-11	0	0	63*
CCOC(=O)Nc1nc2ccccc2s1	-6	-25	-1	4	7
O=C(CSc1nc(-c2ccccc2)cs1)NC(=O)NCc1ccco1	-9	-13	0	-15	15
COc1ccc(OCC(=O)OCC(=O)NC2CC2)cc1	-1	-7	-1	.	9
SMILES	CHO parental Ca	OX1R antag-1	MPTP inh	GPR7 antag	OX1R antag-2
NS(=O)(=O)c1ccc(Nc2ncccc2[N+](=O)[O-])cc1	4	1	0	-1	58*
C/C(=C\c1ccc(C)o1)C(=O)c1c(C)cc(C)[nH]c1=O	0	1	2	20*	5
Cc1cccc(NC(=O)c2ccc(N3C(=O)C4C5C=CC(C6CC56)C4C3=O)cc2)c1 (stereo not given)	46*	33	0	14	18
O=C(CN1C(=O)/C(=C/c2ccccc2)Sc2ccccc21)NCCCN1CCOCC1	-18	-1	-1	-2	9
COc1ccc(OC)c(NC(=O)C2CC(/C=C/c3ccccc3)=NO2)c1 (stereo not given)	-7	-10	0	13	14
COc1cccc(N=Nc2c(=O)[nH]n3c(C)cc(C)nc23)c1	-7	-13	-3	12	64*
NC(=O)COC(=O)CNC(=O)c1cc(Cl)cc([N+](=O)[O-])c1	1	-15	-2	-2	53*
CCOc1cc(CNCCc2ccc(S(N)(=O)=O)cc2)ccc1OCc1ccc(Cl)cc1	61*	77*	44	51*	13
COc1ccc(N2CC(NS(=O)(=O)c3cccs3)CC2=O)cc1 (stereo not given)	-8	-11	-1	.	4
Cc1cccc(C)c1-n1nnnc1C(c1ccnc2ccccc12)N1CCN(C(=O)OC(C)(C)C)CC1 (stereo not given)	.	.	0	.	.
O=C(CN1C2CCCC1CC(NC(=O)c1ccco1)C2)Nc1ccccc1C(F)(F)F (stereo not given)	-4	-3	3	-2	51*
CC1=NN(c2ccccc2)C(=O)/C1=C\C=C1\N(C)c2ccccc2C1(C)C	24	50*	0	25	33
Cc1cc(C)cc(NC(=O)CSc2ccc(-c3cccs3)nn2)c1	-26	8	-22	3	62*
Cn1nccc1NS(=O)(=O)c1ccc(NC(=O)C(F)(F)F)cc1	-19	-16	1	1	15
O=C(CN1C2CCCC1CC(NC(=O)c1ccccc1)C2)Nc1ccccc1C(F)(F)F (stereo not given)	-12	-10	0	-5	68*
Cc1cccn2c(=O)c3cc(C(=O)NC4CCCC4)c(=N)n(CC4CCCO4)c3nc12 (stereo not given)	-18	-26	0	-4	55*
O=C(CSc1nc2ccccc2s1)N1c2ccccc2Sc2ccc(Cl)cc21	5	-4	2	1	45*
O=C(CSc1cccc2cccnc12)Nc1ccc(S(=O)(=O)N2CCOCC2)cc1	38*	17	2	-10	16
CC(=O)c1cc(N2CCC(C(=O)O)CC2)ccc1[N+](=O)[O-]	-18	-10	-2	-19	67*
O=C(CN1CCN(C(=O)c2cccc(-n3cnnn3)c2)CC1)Nc1ccccc1Cl	-5	-6	0	.	9
CCN(CC)C(=O)NC(c1ccc(C)c(F)c1)C(Cl)(Cl)Cl (stereo not given)	-22	-24	4	-8	40
O=C(Nc1ccncc1)c1ccc2c(c1)C(=O)N(CC1CCCO1)C2=O (stereo not given)	-16	-14	6	-9	53*
Cc1cc(C(c2ccc(O)cc2)c2cc(C)c(O)cc2C)c(C)cc1O	19	29	0	58*	5
CC(=O)Nc1ccc(NC(=O)C(C)OC(=O)CCCOc2ccc(Cl)cc2C)cc1 (stereo not given)	-22	0	0	.	53*
